# Legend:
# MV4-11 = assay: Antiproliferative activity against human MV411 cells
# BaF3 [1] = assay: Antiproliferative activity against human BaF3 cells expressing FLT3; conditions: Mus musculus
# [2] = Inhibition of c-fms; set-up: species or system Homo sapiens
# [3] = target: Tyrosine-protein kinase Fes/Fps (Homo sapiens) (UniProt P07332); assay: Inhibition of FES at 3 uM
# Procedure, shortened: (§1)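 Run in an external kinase selectivity panel at 3 µM compound with 100 µM ATP. Reported as percent inhibition.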
# [4] = target: ALK tyrosine kinase receptor (Homo sapiens) (UniProt Q9UM73); assay: Inhibition of ALK at 3 uM; procedure, shortened: as §1
# Sequence of ALK tyrosine kinase receptor (Homo sapiens) (Q9UM73 19-1620 limits assumed): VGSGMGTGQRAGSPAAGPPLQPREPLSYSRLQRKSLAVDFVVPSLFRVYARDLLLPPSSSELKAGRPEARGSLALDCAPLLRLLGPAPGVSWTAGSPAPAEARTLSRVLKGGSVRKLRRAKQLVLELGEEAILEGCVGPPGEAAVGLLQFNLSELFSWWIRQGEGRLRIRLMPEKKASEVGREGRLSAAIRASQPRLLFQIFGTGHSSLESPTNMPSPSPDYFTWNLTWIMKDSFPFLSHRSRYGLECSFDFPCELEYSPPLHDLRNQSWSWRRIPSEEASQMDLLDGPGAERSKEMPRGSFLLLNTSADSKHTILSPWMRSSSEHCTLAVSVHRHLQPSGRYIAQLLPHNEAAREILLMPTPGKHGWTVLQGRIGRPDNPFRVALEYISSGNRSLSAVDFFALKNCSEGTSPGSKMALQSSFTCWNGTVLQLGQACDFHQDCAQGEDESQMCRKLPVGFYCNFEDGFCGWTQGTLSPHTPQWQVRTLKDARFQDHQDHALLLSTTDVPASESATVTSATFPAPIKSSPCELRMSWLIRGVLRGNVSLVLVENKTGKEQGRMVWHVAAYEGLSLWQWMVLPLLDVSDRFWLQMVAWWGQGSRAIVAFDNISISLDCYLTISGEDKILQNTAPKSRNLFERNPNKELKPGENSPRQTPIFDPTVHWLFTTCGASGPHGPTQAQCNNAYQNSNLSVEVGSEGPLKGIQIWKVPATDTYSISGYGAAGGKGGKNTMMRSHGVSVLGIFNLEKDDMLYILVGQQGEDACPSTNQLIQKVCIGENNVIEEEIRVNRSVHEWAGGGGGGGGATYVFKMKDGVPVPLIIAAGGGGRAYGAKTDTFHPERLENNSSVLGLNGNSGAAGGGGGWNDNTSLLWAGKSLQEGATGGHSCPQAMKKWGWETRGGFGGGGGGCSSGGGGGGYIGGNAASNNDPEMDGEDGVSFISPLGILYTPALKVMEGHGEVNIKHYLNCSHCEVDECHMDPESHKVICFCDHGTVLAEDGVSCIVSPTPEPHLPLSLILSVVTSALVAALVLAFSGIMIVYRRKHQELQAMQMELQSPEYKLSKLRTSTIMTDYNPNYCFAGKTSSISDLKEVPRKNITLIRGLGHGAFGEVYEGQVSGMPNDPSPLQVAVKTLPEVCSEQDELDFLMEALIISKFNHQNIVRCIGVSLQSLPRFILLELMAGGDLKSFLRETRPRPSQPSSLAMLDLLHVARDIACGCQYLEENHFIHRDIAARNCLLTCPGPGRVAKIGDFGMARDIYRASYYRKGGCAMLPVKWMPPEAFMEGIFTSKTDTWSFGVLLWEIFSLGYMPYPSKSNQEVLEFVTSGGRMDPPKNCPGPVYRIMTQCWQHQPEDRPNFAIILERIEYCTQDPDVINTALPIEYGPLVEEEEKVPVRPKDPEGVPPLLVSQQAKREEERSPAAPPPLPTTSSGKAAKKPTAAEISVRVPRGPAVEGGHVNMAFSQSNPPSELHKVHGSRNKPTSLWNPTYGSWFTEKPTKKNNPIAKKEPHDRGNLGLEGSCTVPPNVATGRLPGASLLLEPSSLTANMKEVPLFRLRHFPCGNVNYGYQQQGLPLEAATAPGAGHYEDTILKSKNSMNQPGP
# [5] = target: Platelet-derived growth factor receptor beta (Homo sapiens, UniProt P09619); assay: Inhibition of PDGFRbeta
# Sequence of Platelet-derived growth factor receptor beta (P09619 whole entry): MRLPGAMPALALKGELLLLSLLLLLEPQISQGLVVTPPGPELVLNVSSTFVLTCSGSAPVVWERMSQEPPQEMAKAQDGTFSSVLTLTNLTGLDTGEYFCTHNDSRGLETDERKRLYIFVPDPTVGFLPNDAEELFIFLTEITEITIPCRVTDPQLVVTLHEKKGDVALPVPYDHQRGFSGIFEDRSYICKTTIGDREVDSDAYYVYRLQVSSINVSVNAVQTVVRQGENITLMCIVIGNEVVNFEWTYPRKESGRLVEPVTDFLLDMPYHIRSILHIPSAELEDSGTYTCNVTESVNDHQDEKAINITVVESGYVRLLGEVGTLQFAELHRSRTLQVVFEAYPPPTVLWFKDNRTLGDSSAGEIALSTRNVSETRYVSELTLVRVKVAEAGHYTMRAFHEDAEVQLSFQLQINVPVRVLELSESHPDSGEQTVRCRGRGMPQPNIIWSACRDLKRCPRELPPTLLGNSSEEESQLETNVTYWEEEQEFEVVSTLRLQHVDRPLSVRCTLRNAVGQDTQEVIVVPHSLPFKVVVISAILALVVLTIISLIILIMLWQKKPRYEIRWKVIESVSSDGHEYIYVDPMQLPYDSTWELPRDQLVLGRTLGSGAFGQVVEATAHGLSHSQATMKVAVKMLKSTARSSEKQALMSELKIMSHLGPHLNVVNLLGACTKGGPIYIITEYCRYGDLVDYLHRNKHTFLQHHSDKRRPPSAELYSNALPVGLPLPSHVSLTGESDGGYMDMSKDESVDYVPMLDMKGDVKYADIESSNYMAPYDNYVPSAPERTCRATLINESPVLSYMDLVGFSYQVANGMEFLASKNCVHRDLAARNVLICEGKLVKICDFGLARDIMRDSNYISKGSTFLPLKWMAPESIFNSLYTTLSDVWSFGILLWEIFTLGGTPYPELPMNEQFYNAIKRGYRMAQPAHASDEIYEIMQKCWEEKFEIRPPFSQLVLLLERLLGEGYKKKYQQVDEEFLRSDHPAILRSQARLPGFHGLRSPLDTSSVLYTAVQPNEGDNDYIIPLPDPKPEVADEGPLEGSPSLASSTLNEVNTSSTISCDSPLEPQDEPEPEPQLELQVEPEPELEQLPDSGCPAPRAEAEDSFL
# [6] = target: Mast/stem cell growth factor receptor Kit (Homo sapiens, UniProt P10721); assay: Inhibition of c-kit
# Sequence of Mast/stem cell growth factor receptor Kit (P10721 whole entry): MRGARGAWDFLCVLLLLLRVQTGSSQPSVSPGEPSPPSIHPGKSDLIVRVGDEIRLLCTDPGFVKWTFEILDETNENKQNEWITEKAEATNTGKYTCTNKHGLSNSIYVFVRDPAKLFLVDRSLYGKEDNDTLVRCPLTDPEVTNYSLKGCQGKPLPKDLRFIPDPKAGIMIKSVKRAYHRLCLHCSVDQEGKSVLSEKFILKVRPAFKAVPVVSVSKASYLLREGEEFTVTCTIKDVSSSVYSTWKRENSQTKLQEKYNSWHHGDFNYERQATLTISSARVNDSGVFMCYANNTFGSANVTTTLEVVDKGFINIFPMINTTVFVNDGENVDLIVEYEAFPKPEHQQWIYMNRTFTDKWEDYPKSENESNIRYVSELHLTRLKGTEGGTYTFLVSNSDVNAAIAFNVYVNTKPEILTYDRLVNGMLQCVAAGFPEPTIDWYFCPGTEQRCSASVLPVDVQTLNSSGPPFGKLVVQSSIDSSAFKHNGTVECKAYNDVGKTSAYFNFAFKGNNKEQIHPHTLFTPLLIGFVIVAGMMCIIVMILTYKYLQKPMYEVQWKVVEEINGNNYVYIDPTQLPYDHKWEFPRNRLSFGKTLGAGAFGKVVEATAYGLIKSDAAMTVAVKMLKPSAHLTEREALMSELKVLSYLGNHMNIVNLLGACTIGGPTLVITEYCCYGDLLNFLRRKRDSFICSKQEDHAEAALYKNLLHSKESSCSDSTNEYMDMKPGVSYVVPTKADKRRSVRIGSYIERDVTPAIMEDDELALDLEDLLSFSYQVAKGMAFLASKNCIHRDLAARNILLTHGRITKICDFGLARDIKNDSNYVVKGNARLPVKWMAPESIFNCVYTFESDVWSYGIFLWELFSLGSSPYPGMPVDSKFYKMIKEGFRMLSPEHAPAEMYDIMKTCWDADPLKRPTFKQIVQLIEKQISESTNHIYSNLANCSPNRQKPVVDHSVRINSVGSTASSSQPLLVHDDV
# BaF3 [7] = assay: Antiproliferative activity against […] BaF3 cells at 10 uM; type: functional
# Sequence of Tyrosine-protein kinase Fes/Fps (Homo sapiens) (P07332 whole entry): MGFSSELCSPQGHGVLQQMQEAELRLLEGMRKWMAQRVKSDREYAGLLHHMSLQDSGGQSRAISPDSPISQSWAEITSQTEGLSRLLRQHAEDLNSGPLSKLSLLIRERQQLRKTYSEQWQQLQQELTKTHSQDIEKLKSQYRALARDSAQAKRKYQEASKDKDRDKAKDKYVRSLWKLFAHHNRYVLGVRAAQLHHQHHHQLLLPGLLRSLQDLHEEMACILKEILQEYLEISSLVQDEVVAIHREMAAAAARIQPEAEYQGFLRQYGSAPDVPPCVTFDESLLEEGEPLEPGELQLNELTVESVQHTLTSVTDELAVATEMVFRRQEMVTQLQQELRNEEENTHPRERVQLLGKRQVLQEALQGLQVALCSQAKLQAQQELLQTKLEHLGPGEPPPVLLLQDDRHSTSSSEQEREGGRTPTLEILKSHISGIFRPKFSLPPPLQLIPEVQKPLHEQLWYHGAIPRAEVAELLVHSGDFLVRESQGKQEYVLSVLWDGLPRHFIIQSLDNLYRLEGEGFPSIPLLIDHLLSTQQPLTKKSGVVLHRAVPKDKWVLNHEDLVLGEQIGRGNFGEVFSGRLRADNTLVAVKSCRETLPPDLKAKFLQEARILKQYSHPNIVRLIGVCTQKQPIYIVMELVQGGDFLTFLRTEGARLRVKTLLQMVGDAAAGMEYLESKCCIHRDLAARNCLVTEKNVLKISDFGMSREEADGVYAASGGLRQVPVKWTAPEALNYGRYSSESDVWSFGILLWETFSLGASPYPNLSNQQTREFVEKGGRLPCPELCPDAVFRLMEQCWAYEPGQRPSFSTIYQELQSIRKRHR
IC50 (MV4-11) [nM],Compound,also measured
99,CO/N=C/c1c(N)ncnc1N1CCN(C(=O)Nc2ccc(N3CCCC3)cc2)CC1,–
78,CO/N=C/c1c(N)ncnc1N1CCN(C(=O)Nc2ccc(C(C)C)cc2)CC1,IC50 (BaF3 [1]): 8 nM
362,Nc1ncnc(N2CCN(C(=O)Nc3ccc(N4CCCC4)cc3)CC2)c1/C=N/OCCN1CCOCC1,–
58,CCO/N=C/c1c(N)ncnc1N1CCN(C(=O)Nc2ccc(N3CCCCC3)cc2)CC1,–
415,CC(C)Oc1ccc(NC(=O)N2CCN(c3ncnc(N)c3/C=N/OCCNS(C)(=O)=O)CC2)cc1,–
111,CO/N=C/c1c(N)ncnc1N1CCN(C(=O)Nc2ccc(OC3CCC3)nc2)CC1,–
112,CO/N=C/c1c(N)ncnc1N1CCN(C(=O)Nc2ccc(OC3CCCC3)nc2)CC1,–
472,CO/N=C/c1c(N)ncnc1N1CCN(C(=O)Nc2ccc(N(C)C)cc2)CC1,–
89,CO/N=C/c1c(N)ncnc1N1CCN(C(=O)Nc2ccc(N3CCCCC3)cc2)CC1,IC50 (BaF3 [1]): 153 nM
79,CO/N=C/c1c(N)ncnc1N1CCN(C(=O)Nc2ccc(OC(C)C)cc2)CC1,IC50 [2]: 1280 nM; inhibition [3]: 34%; inhibition [4]: 31%; IC50 [5]: 10.7 µM; IC50 [6]: 10.5 nM
52,CO/N=C/c1c(N)ncnc1N1CCN(C(=O)Nc2ccc(C3CCCCC3)cc2)CC1,–
458,Nc1ncnc(N2CCN(C(=O)Nc3ccc(N4CCCC4)cc3)CC2)c1/C=N/OCC(=O)N1CCOCC1,–
177,CC(C)Oc1ccc(NC(=O)N2CCN(c3ncnc(N)c3/C=N/OCCN3CCOCC3)CC2)cc1,–
515,CO/N=C/c1c(N)ncnc1N1CCN(C(=O)Nc2ccc(N3CCOCC3)cc2)CC1,Activity (BaF3 [7]): <50%
77,CCO/N=C/c1c(N)ncnc1N1CCN(C(=O)Nc2ccc(OC(C)C)cc2)CC1,–
283,CC(C)Oc1ccc(NC(=O)N2CCN(c3ncnc(N)c3/C=N/OCCCO)CC2)cc1,–
268,CC(C)Oc1ccc(NC(=O)N2CCN(c3ncnc(N)c3/C=N/OCC(=O)N3CCOCC3)CC2)cc1,–
65,CCO/N=C/c1c(N)ncnc1N1CCN(C(=O)Nc2ccc(OC3CCC3)nc2)CC1,–
> 1000,CO/N=C/c1c(N)ncnc1N1CCN(C(=O)Nc2ccc(Cl)cc2)CC1,Activity (BaF3 [7]): <50%
554,CS(=O)(=O)NCCO/N=C/c1c(N)ncnc1N1CCN(C(=O)Nc2ccc(N3CCCC3)cc2)CC1,–
86,CO/N=C/c1c(N)ncnc1N1CCN(C(=O)Nc2ccc(Oc3ccccc3)cc2)CC1,–

# Source: ChEMBL document CHEMBL1149650, “4-Amino-6-piperazin-1-yl-pyrimidine-5-carbaldehyde oximes as potent FLT-3 inhibitors” (Bioorg Med Chem Lett, 2007)
